# Measured values reported in ChEMBL document CHEMBL1124934, “Synthesis and structure-activity relationships of dynorphin A-(1-8) amide analogues” (J Med Chem, 1990).
# Tests used:
# [1] = target: Delta-type opioid receptor (Mus musculus, UniProt P32300); assay: Evaluated for inhibitory activity against Opioid receptor delta 1 of mouse vas deferens (MVD).; type: tissue-based
# Mu-type opioid receptor [2] = target: T1, Mu-type opioid receptor (Cavia porcellus, UniProt P97266); assay: Evaluated for inhibitory activity against Opioid receptor mu 1 of guinea pig ileum (GPI); type: tissue-based
# Mus musculus [3] = assay: Evaluated for analgesic effect using mouse tail-pinch test after intravenous administration; 2.08-7.27; type: functional
# Procedure, shortened: (§1)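 Mice, intravenous dosing, tail-pinch analgesia test. Four doses per compound, each dose tested on at least eight animals, giving ED50 in mg/kg.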
# Mu-type opioid receptor [4] = target: T1, Mu-type opioid receptor; assay: Binding affinities against Opioid receptor mu 1 of guinea pig brain membrane using [3H]DAGO as the radioligand using competition binding assays.
# Procedure, shortened: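 μ-site competition binding on crude P2 membranes from male Hartley guinea pig brain (1 g original wet weight/20 mL, 50 mM Tris-HCl pH 7.6) with 5 nM [3H]DAGO and varied competitor, 60 min at 25 °C. GF/B filtration (1% polyethylenimine presoaked), six ice-cold buffer rinses, scintillation counting. Nonspecific binding with 10 μM levallorphan. Mean of five or six determinations ± SEM.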
# Mus musculus [5] = assay: Evaluated for analgesic effect using mouse tail-pinch test after intravenous administration; 1.27-3.29; type: functional; procedure, shortened: as §1
# Mus musculus [6] = assay: Evaluated for analgesic effect using mouse tail-pinch test after intravenous administration; 1.97-5.67; type: functional; procedure, shortened: as §1
# Mus musculus [7] = assay: Evaluated for analgesic effect using mouse tail-pinch test after intravenous administration; type: functional; procedure, shortened: as §1
# Mus musculus [8] = assay: Evaluated for analgesic effect using mouse tail-pinch test after intravenous administration; 0.25-2.26; type: functional; procedure, shortened: as §1
# T1 sequence (P97266 whole entry): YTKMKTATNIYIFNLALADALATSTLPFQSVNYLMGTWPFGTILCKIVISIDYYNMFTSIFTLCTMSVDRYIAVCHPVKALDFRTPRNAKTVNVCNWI
# Chain of Delta-type opioid receptor (P32300 whole entry): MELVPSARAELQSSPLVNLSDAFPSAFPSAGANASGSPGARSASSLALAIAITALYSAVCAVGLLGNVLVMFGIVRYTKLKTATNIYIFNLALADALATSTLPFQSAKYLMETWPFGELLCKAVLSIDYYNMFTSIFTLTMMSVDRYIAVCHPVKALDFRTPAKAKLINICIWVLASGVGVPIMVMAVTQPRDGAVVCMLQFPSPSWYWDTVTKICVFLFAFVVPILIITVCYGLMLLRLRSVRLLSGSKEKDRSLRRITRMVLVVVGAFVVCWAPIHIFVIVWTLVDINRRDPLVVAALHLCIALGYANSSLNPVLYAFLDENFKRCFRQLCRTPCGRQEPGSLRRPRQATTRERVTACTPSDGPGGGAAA
Structure (SMILES),IC50 [1],IC50 (Mu-type opioid receptor [2]),further results
CN[C@@H](Cc1ccc(O)cc1)C(=O)NCC(=O)NCC(=O)N[C@@H](Cc1ccccc1)C(=O)N(C)[C@@H](CC(C)C)C(=O)N[C@@H](CCCNC(=N)N)C(=O)N[C@@H](CCCNC(=N)N)C(=O)N[C@H](CC(C)C)C(N)=O,25.3 nM,11.9 nM,–
CN[C@@H](Cc1ccc(O)cc1)C(=O)NCC(=O)N[C@H](C)C(=O)N[C@@H](Cc1ccccc1)C(=O)N[C@@H](CC(C)C)C(=O)N[C@@H](CCCN=C(N)N)C(=O)N[C@@H](CCCN=C(N)N)C(=O)N[C@@H](CC(C)C)C(N)=O,210 nM,12.7 nM,–
CN[C@@H](Cc1ccc(O)cc1)C(=O)NCC(=O)NCC(=O)N[C@H](Cc1ccccc1)C(=O)N[C@@H](CC(C)C)C(=O)N[C@@H](CCCNC(=N)N)C(=O)N[C@@H](CCCNC(=N)N)C(=O)N[C@@H](CC(C)C)C(N)=O,5.2 nM,–,ED50 (Mus musculus [3]): 3.89 mg/kg; Ki (Mu-type opioid receptor [4]): 2.81 nM
CN[C@@H](Cc1ccc(O)cc1)C(=O)NCC(=O)NCC(=O)N[C@@H](Cc1ccccc1)C(=O)N[C@@H](CC(C)C)C(=O)N[C@@H](CCCNC(=N)N)C(=O)N(C)[C@@H](CCCNC(=N)N)C(=O)N[C@H](CC(C)C)C(N)=O,4.8 nM,0.5 nM,Ki (Mu-type opioid receptor [4]): 3.34 nM
CN[C@@H](Cc1ccc(O)cc1)C(=O)NCC(=O)NCC(=O)N[C@H](Cc1ccccc1)C(=O)N[C@@H](CC(C)C)C(=O)N[C@@H](CCCN=C(N)N)C(=O)N(C)[C@@H](CCCN=C(N)N)C(=O)N[C@@H](CC(C)C)C(N)=O,–,–,ED50 (Mus musculus [5]): 2.04 mg/kg
CCNC(=O)[C@@H](CC(C)C)NC(=O)[C@H](CCCNC(=N)N)NC(=O)[C@H](CCCNC(=N)N)NC(=O)[C@H](CC(C)C)NC(=O)[C@H](Cc1ccccc1)NC(=O)CNC(=O)CNC(=O)[C@H](Cc1ccc(O)cc1)NC,4.6 nM,0.7 nM,–
CCNC(=O)[C@H](CC(C)C)NC(=O)[C@H](CCCN=C(N)N)NC(=O)[C@H](CCCN=C(N)N)NC(=O)[C@H](CC(C)C)NC(=O)[C@@H](Cc1ccccc1)NC(=O)CNC(=O)CNC(=O)[C@H](Cc1ccc(O)cc1)NC,–,–,ED50 (Mus musculus [6]): 3.34 mg/kg
CN[C@@H](Cc1ccc(O)cc1)C(=O)NCC(=O)NCC(=O)N[C@H](Cc1ccccc1)C(=O)N[C@H](CC(C)C)C(=O)N[C@@H](CCCNC(=N)N)C(=O)N[C@@H](CCCNC(=N)N)C(=O)N[C@@H](CC(C)C)C(N)=O,> 1740 nM,82 nM,ED50 (Mus musculus [7]): > 6 mg/kg
CN[C@@H](Cc1ccc(O)cc1)C(=O)NCC(=O)NCC(=O)N[C@@H](Cc1ccccc1)C(=O)N[C@H](C)C(=O)N[C@@H](CCCNC(=N)N)C(=O)N[C@@H](CCCNC(=N)N)C(=O)N[C@H](CC(C)C)C(N)=O,9800 nM,6000 nM,–
CN[C@@H](Cc1ccc(O)cc1)C(=O)NCC(=O)NCC(=O)N[C@H](Cc1ccccc1)C(=O)N[C@H](C)C(=O)N[C@@H](CCCN=C(N)N)C(=O)N[C@@H](CCCN=C(N)N)C(=O)N[C@@H](CC(C)C)C(N)=O,–,–,ED50 (Mus musculus [7]): > 20 mg/kg
CN[C@@H](Cc1ccc(O)cc1)C(=O)NCC(=O)NNC(=O)N[C@@H](Cc1ccccc1)C(=O)N[C@@H](CC(C)C)C(=O)N[C@@H](CCCNC(=N)N)C(=O)N[C@@H](CCCNC(=N)N)C(=O)N[C@H](CC(C)C)C(N)=O,62.4 nM,18.6 nM,–
CN[C@@H](Cc1ccc(O)cc1)C(=O)NCC(=O)NCC(=O)N[C@@H](Cc1ccccc1)C(=O)N[C@@H](CC(C)C)C(=O)N[C@@H](CCCN=C(N)N)C(=O)N[C@@H](CCCN=C(N)N)C(=O)N[C@@H](CC(C)C)C(N)=O,–,> 3000 nM,–
CN[C@@H](Cc1ccc(O)cc1)C(=O)NCC(=O)NCC(=O)N[C@@H](Cc1ccccc1)C(=O)N[C@@H](CC(C)C)C(=O)N[C@@H](CCCCN=C(N)N)C(=O)N[C@@H](CCCN=C(N)N)C(=O)N[C@H](CC(C)C)C(N)=O [listing 1 of 2 here],12 nM,2.6 nM,–
CN[C@@H](Cc1ccc(O)cc1)C(=O)NCC(=O)NCC(=O)N[C@@H](Cc1ccccc1)C(=O)N[C@@H](CC(C)C)C(=O)N[C@@H](CCCCN=C(N)N)C(=O)N[C@@H](CCCN=C(N)N)C(=O)N[C@H](CC(C)C)C(N)=O [listing 2 of 2 here],–,–,ED50 (Mus musculus [7]): > 8 mg/kg
CCNC(=O)[C@@H](CC(C)C)NC(=O)[C@H](CCCNC(=N)N)N(C)C(=O)[C@H](CCCNC(=N)N)NC(=O)[C@H](CC(C)C)NC(=O)[C@H](Cc1ccccc1)NC(=O)CNC(=O)CNC(=O)[C@H](Cc1ccc(O)cc1)NC,7.4 nM,0.3 nM,Ki (Mu-type opioid receptor [4]): 4.51 nM
CCNC(=O)[C@@H](CC(C)C)NC(=O)[C@H](CCCN=C(N)N)N(C)C(=O)[C@H](CCCN=C(N)N)NC(=O)[C@H](CC(C)C)NC(=O)[C@H](Cc1ccccc1)NC(=O)CNC(=O)CNC(=O)[C@H](Cc1ccc(O)cc1)NC,–,–,ED50 (Mus musculus [8]): 0.75 mg/kg
